Assay [1] concerns the target T1, Potassium voltage-gated channel subfamily KQT member 2 (Homo sapiens, UniProt O43526). Briefly: Agonist activity at KCNQ2 expressed in CHO cells incubated for 3 mins by automated patch clamp assay. Type of assay: functional, cell-based. The procedure, abridged:
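Ionworks Quattro population patch clamp on CHO cells stably expressing KCNQ2, 7,000 cells/well in extracellular solution (mM: 137 NaCl, 4 KCl, 1 MgCl2, 1.8 CaCl2, 10 HEPES, 10 glucose, pH 7.4), amphotericin B (50 μg/ml) perforation. Held -90 mV, 2,000 ms step to -10 mV; steady-state current at pulse end before and 3 min after compound; % change versus pre-compound current. Cells >100 pA and seal >30 MΩ only.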

For assay [2], the target named is T1, Potassium voltage-gated channel subfamily KQT member 2. Briefly: Antagonist activity at KCNQ2 expressed in CHO cells incubated for 3 mins by automated patch clamp assay. The format is functional, cell-based. A general note: The patch-clamp technique gives a direct electrical read-out from membranes.

Where only a bound is given, the exact number is not on record here.

T1 sequence (O43526 whole entry): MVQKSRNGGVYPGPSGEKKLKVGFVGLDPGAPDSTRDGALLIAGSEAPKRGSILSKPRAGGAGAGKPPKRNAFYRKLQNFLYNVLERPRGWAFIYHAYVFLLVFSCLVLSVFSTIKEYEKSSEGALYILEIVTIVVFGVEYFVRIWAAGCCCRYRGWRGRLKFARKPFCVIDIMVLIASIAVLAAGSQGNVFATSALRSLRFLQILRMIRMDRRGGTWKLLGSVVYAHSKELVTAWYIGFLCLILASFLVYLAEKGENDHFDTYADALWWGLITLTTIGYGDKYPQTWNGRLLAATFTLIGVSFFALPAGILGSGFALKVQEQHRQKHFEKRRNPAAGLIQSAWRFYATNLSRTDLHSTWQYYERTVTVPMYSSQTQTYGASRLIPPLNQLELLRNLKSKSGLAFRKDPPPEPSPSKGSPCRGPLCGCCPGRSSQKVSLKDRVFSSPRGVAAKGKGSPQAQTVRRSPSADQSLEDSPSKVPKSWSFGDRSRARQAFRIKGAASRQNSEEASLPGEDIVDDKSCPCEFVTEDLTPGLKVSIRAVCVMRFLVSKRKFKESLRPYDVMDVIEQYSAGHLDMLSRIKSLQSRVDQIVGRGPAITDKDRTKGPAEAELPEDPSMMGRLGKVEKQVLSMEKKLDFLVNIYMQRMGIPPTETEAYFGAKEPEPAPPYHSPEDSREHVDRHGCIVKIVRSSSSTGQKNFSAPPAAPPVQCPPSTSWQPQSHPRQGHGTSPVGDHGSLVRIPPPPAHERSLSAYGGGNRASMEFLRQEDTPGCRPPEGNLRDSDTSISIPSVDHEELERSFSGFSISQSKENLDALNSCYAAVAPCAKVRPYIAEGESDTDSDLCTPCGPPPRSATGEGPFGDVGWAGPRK

`CCN(C)c1ccccc1NC(=O)Cc1cccc(Cl)c1` yielded an EC50 in assay [1] of more than 30000 nM. In assay [2], `CCC(C(=O)Nc1ccccc1N(C)CC)c1ccccc1` (racemic) had an IC50 of more than 30000 nM. Turning to `O=C(Cc1ccc(Cl)cc1)Nc1ccccc1N1CCCC1`, the EC50 in assay [1] came to 800 nM. Turning to `O=C(Cc1ccccc1)Nc1ccccc1N1CCCC1`, in assay [1], a half-maximal effect (EC50) was put at 743 nM.

With `O=C(Cc1cccc(F)c1)Nc1ccccc1N1CCCC1`, the concentration for a half-maximal effect (EC50) in assay [1] worked out at 490 nM.

Regarding `CCC(C(=O)Nc1ccccc1Cl)c1ccccc1` (racemic), 15000 nM corresponded to half-maximal inhibition in assay [2] (IC50). In assay [1], `O=C(Cc1ccc(F)cc1)Nc1ccccc1N1CCCC1` showed an EC50 of 700 nM.

Consider `CN(Cc1ccccc1)c1ccccc1NC(=O)Cc1cccc(Cl)c1`, for which the 50% effective concentration (EC50) in assay [1] was more than 30000 nM. Regarding `CC(C(=O)Nc1ccccc1N1CCCC1)c1ccccc1` (racemic), in assay [2], the IC50 stood at 260 nM. Same read-out and setting: the result for `CCC(C(=O)Nc1ccccc1N1CCCC1)c1ccc(Cl)c(Cl)c1` (racemic) reads 470 nM. `O=C(Cc1cccc(Cl)c1)Nc1cccc(N2CCCC2)c1` yielded an EC50 in assay [1] of 1020 nM. The compound `O=C(Cc1cccc(C(F)(F)F)c1)Nc1ccccc1N1CCCC1` came in with an EC50 in assay [1] of 350 nM. The same measure, in the same setting: the result for `COc1cccc(CC(=O)Nc2ccccc2N2CCCC2)c1` reads 2350 nM. As for `CC(C)(C(=O)Nc1ccccc1N1CCCC1)c1ccccc1`, the IC50 in assay [2] was more than 30000 nM. In assay [1], `O=C(Cc1ccccc1Cl)Nc1ccccc1N1CCCC1` showed an EC50 of 950 nM. Turning to `O=C(Nc1ccccc1N1CCCC1)C(F)c1ccccc1` (stereo unspecified), the EC50 in assay [1] was 990 nM. As to `CCC(C(=O)N(C)c1ccccc1N1CCCC1)c1ccccc1` (racemic), the half-inhibitory concentration (IC50) in assay [2] is more than 30000 nM. The same measure, in the same setting: the same measure for `CCC(C(=O)Nc1ccccc1N1CCCC1)c1ccc(OC)c(OC)c1` (racemic): 20200 nM. Same read-out and setting: the result for `CCC(C(=O)Nc1ccccc1-n1cccc1)c1ccccc1` (racemic) reads 5270 nM.

As for `CCC(C(=O)Nc1ccccc1-n1c(C)ccc1C)c1ccccc1` (racemic), the concentration for a half-maximal effect (EC50) in assay [1] is more than 30000 nM.

In the case of `CCC(C(=O)Nc1ccccc1N1CCCC1)c1ccc(F)c(F)c1` (racemic), the IC50 in assay [2] worked out at 170 nM. In assay [2], `CCC(C(=O)Nc1ccccc1N1CCCC1)c1ccccc1Cl` (racemic) came in with an IC50 of 3310 nM. In the case of `O=C(Cc1cccc(Cl)c1)Nc1ccccc1N1CCCCC1`, in assay [1], a half-maximal response (EC50) required 7090 nM. With `O=C(Nc1ccccc1N1CCCC1)C1(c2ccccc2)CC1`, in assay [2], the IC50 was more than 30000 nM.

With `O=C(Nc1ccccc1N1CCCC1)C(c1ccccc1)C1CC1` (racemic), the midpoint of inhibition in assay [2], the IC50, lay at 3500 nM. The same measure, in the same setting: the result for `O=C(Nc1ccccc1N1CCCC1)C1CCc2ccccc21` (racemic) reads 330 nM; that for `CCC(C(=O)Nc1ccccc1N1CCCC1)c1ccc(OC)cc1` (racemic), 380 nM. For `CCCC(C(=O)Nc1ccccc1N1CCCC1)c1ccccc1` (racemic), 320 nM corresponded to half-maximal inhibition in assay [2] (IC50).

`O=C(Cc1cccc(Cl)c1)Nc1ccc(N2CCCC2)cc1` had an EC50 in assay [1] of 8660 nM. In assay [2], `CCC(C(=O)Nc1ccccc1-n1ccnc1)c1ccccc1` (racemic) registered an IC50 of more than 30000 nM.

As for `O=C(Cc1ccc(F)c(F)c1)Nc1ccccc1N1CCCC1`, in assay [1], the concentration for a half-maximal effect (EC50) was 1730 nM. Take `O=C(Nc1ccccc1N1CCCC1)C1CCOc2ccccc21` (racemic): the IC50 in assay [2] was more than 30000 nM. `O=C(Cc1cccc(Cl)c1)Nc1ccccc1N1CCCC1` registered an EC50 in assay [1] of 170 nM. Same read-out and setting: the same measure for `O=C(Cc1cccc(Cl)c1)Nc1ccccc1N1CCCCCC1`: more than 30000 nM.

`CCC(C(=O)Nc1ccc(N2CCCC2)cc1)c1ccccc1` (stereo unspecified): in assay [2], the half-maximal inhibitory concentration (IC50) turned out to be 210 nM. Still for that read-out and setting: the result for `CCC(C(=O)Nc1ccccc1N1CCOCC1)c1ccccc1` (racemic) reads 12700 nM; that for `CCC(C(=O)Nc1ccccc1N1C(=O)CCC1=O)c1ccccc1` (racemic), more than 30000 nM; that for `CCC(C(=O)Nc1ccccc1N1CCCCCC1)c1ccccc1` (racemic), more than 30000 nM. Same read-out and setting: the same measure for `CCC(C(=O)Nc1ccccc1N1CCCC1)c1ccccc1` (racemic): 163 nM; for `CCC(C(=O)Nc1cccc(N2CCCC2)c1)c1ccccc1` (racemic): more than 30000 nM. In the case of `CC(C)CC(C(=O)Nc1ccccc1N1CCCC1)c1ccccc1` (racemic), in assay [2], the midpoint of inhibition, the IC50, lay at 2220 nM.

As usually defined, the EC50 is the concentration that produces a half-maximal response. A word on the IC50: it is the midpoint of a concentration-inhibition curve. A higher IC50 goes with weaker potency in that assay.

The record behind these values is ChEMBL document CHEMBL2163245 (J Med Chem, 2012).
